MEKK2wt PB1 HTS – raises or lowers MEK5 binding to wildtype human MEKK2 PB1 domain; bead flow cytometry, Alexa488-MEK5 binding to MEKK2 WT; actives lie on both sides; Q9Y2U5; binding response (% of control), % at 10 µM; actives 1.1% (n = 290,000); AID 1531; in the data active means binding response below about 67% or above about 130%
UBC13 polyUb – inhibitors of human UBC13 polyubiquitin chain formation; AID 485273; TR-FRET; inhibition, % at 20 µM; P61088; actives 0.47% (n = 330,000); in the data active means inhibition above about 45%, passing the limit was not always enough
Apaf1 inhib – human Apaf-1 inhibition | reconstituted apoptosome caspase-3 activity, DEVD-Rh110 fluorescence | inhibition, % at 20 µM | actives 0.71% (n = 330,000); active means inhibition of at least 40% at 20 µM
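System – cell-free apoptosome with Apaf-1, procaspase-3 and caspase-9 · Buffer or medium – pH 7.5 Hepes buffer with CHAPS, BSA, DTT · Also added – cytochrome c with DEVD-Rh110 · Times – 30 min compound preincubation, 50 min activation, room temperature · Technique – Rh110 fluorescence intensity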
MEKK3 PB1 HTS – MEKK3-MEK5 PB1 interaction, increase or decrease. Q99759. bead-based flow cytometry, Alexa488-MEK5 binding to MEKK3; actives lie on both sides; 0 = blocked by unlabeled MEK5, 100 = vehicle. binding response (% of control), % at 10 µM. actives 1.4% (n = 290,000). AID 1529;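 active means binding response more than 3 SD above or below the average of its plate-row segment, actives on both sides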;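 further: Alexa488 bead fluorescence after subtracting the streptavidin-only scavenger bead signal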
Target sequence (Q99759 whole entry, looked up): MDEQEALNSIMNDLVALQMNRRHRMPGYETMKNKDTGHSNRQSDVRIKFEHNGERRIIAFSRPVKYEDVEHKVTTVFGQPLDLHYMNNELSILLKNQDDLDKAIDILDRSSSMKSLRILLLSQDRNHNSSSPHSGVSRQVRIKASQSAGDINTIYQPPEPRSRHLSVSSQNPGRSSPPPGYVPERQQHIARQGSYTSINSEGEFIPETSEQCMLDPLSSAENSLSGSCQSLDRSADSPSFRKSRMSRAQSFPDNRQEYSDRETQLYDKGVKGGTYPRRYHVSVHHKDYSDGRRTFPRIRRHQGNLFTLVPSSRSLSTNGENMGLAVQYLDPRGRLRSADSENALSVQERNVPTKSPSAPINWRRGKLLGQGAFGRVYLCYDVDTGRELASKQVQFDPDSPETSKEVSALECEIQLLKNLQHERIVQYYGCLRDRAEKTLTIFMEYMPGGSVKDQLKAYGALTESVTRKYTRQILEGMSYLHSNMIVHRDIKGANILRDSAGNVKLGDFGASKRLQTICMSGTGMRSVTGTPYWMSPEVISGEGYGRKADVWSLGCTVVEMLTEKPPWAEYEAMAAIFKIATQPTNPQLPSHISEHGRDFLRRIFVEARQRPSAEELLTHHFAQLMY
MEKK2 mut-MEK5 – signal of MEK5 binding to mutant human MEKK2 PB1 domain | bead flow cytometry, Alexa488-MEK5 binding to MEKK2 mutant | actives 0.35% (n = 290,000) | percent response, % at 10 µM; in the data active means percent response above about 24%, passing the limit was not always enough
UCH37 inh – inhibitors of human deubiquitinating enzyme UCH37; Q9Y5K5; inhibition, % (no concentration beside the values); purified proteasome/UCH37, Ub-AMC cleavage fluorescence; actives 0.33% (n = 330,000);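 active means mean inhibition over replicate wells above about 20%, limit read from the data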
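Signal – fluorescence, ex 355 nm, em 460 nm · System – Proteasome-bound UCH37 · Input – 0.15 nM proteasome as dispensed · Timing – 30 min preincubation with enzyme, 25 min cleavage at room temperature · Read-out basis – percent inhibition of cleavage signal versus uninhibited and no-proteasome wells · Medium – Tris-HCl pH 7.4 with ATP-MgCl2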
MEKK2wt confirm – raises or lowers MEK5 binding to wildtype human MEKK2, retest; binding response (% of control), % at 10 µM; AID 1892; bead flow cytometry, Alexa488-MEK5 binding to MEKK2 WT; actives lie on both sides; actives 2.4% (n = 5,900); shares compounds with MEKK3 PB1 HTS; in the data active means binding response below about 16% or above about 210%; inactive means in between
MEKK2mut-MEK5 – signal of MEK5 binding to mutant human MEKK2, retest; actives 2% (n = 5,900); AID 1893; shares compounds with MEKK3 PB1 HTS; bead flow cytometry, Alexa488-MEK5 binding to MEKK2 mutant; percent response, % at 10 µM; in the data active means percent response mostly above about 71%, no sharp cut-off; inactive means mostly below about 38%;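 further: higher means compound restores mutant binding toward wildtype level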
MEKK3-MEK5 inh – MEKK3-MEK5 PB1 inhibition, single concentration confirmation; actives 1.8% (n = 5,900); bead flow cytometry, Alexa488-MEK5 binding to MEKK3; hits give low values; AID 1894; binding response (% of control), % at 10 µM; shares compounds with MEKK3 PB1 HTS;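 active means binding response below 72% of control, or above a set upper limit, though filed actives all read lower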
Numbers stand for hits; – = inactive; · = not tested or not shown; [ ] = another dose, or the depositor's remark. A selection: hits, their analogues and other compounds. The true share with any hit is near 3%.

SMILES	MEKK2wt PB1 HTS	UBC13 polyUb	Apaf1 inhib	MEKK3 PB1 HTS	MEKK2 mut-MEK5	UCH37 inh	MEKK2wt confirm	MEKK2mut-MEK5	MEKK3-MEK5 inh
Cc1cccc(-n2cc(CN3CCN(Cc4nccn4C)CC3)c(-c3cccc(F)c3)n2)c1	153	–	–	–	–	–	–	–	–
CC1CCCCN1C(=O)COc1ccccc1F (centres undefined)	–	–	–	135	–	–	–	–	–
CCN1CCN(c2cc(-c3ccccc3)nc3cc(-c4cccc(F)c4)nn23)CC1	146.0	–	–	122.0	49.0	–	–	–	–
O=C(O)CC1(CC(=O)Nc2ccc3ccccc3c2)CCCCC1	-1.0[inhibitor]	–	–	1.0[inhibitor]	–	–	–	–	–
CCOC(=O)C1CCN(C(=O)C2CCN(c3nc4ccc(OC)cc4s3)CC2)CC1	–	–	–	122	–	–	–	–	–
Cc1cccc(NC(=S)N(C)C)c1C	–	–	–	–	–	–	·	·	·
CCOC(=O)N1CCC(N(CCN(C)C)C(=S)Nc2cccc(SC)c2)CC1	–	–	–	–	–	–	·	·	·
Cc1ccsc1C(=O)Nc1ccc2c(c1)OCCO2	–	–	–	138	–	–	–	–	–
CC(C)C(OC(=O)C1=Cc2ccccc2OC1)C(=O)NC1CCCC1 (centres undefined)	–	–	–	131	–	–	–	–	–
COC(=O)c1ccc(CNC(=O)COC(=O)C23CC4CC(CC(C4)C2)C3)cc1	–	–	–	75[inhibitor]	–	–	–	–	–
CCCCNC(=O)C1CCN(C(=O)C2CCN(S(=O)(=O)c3ccc(C)cc3)CC2)CC1	–	–	–	–	–	–	·	·	·
CN1c2ccccc2C(O)=C(C(=S)Nc2ccc(F)c(Cl)c2)S1(=O)=O	–	–	–	130	–	–	–	–	–
OC(COCc1ccccc1)CN1CCN(Cc2ccc3c(c2)OCO3)CC1 (centres undefined)	–	–	–	–	–	–	·	·	·
O=C(c1cccc(S(=O)(=O)N2CCOCC2)c1)N(Cc1nnc(-c2ccccc2Cl)o1)C1CC1	·	–	–	·	·	–	·	·	·
CCCCC1=CC2=C(c3ccco3)C(=O)C(C)(OC(=O)c3ccc(OC)cc3)C(=O)C2=CN1c1ccc(OC)cc1 (centres undefined)	–	–	–	–	–	–	·	·	·
CCN(CC)S(=O)(=O)c1cccc(C(=O)NCC2CCCO2)c1 (centres undefined)	–	–	–	–	–	–	·	·	·
COC(=O)c1ccc(N2Cc3ccccc3/C2=N\C(=O)Nc2ccccc2)cc1	–	–	–	137	–	·	–	–	–
COc1cccc(CNS(=O)(=O)c2ccc(S(=O)(=O)N3CCCC3)cc2)c1	601.0	–	–	–	454.0	–	–	–	–
O=C(Cn1cnc2ccccc2c1=O)N1CCN(c2ccccc2)CC1	–	–	–	122	–	–	–	–	–
CC1CCCCN1CCNC(=O)c1cc2c(-c3ccccc3F)nn(C)c2s1 (centres undefined)	–	–	–	–	24	–	–	–	–
Cc1ccc(C(O)Cn2cc([N+](=O)[O-])nc2C)cc1 (centres undefined)	–	–	–	–	–	–	·	·	·
CC1CN(C(NC(=O)c2ccccc2)C(Cl)(Cl)Cl)CC(C)O1 (centres undefined)	–	·	·	–	–	–	·	·	·
O=C(OCC1CCCN2CCCCC12)c1ccc2c(c1)OCO2 (centres undefined)	–	–	–	–	–	–	·	·	·
CCN(CC)c1ccc(-n2c(O)c(C=C3N=c4ccccc4=N3)sc2=S)cc1	–	–	–	153.0	–	–	–	–	–
Cc1cccc(C)c1NC(=O)CNC(=O)C1CCCN(C(=O)c2ccc(Cl)cc2)C1 (centres undefined)	·	–	–	·	·	–	·	·	·
SMILES	MEKK2wt PB1 HTS	UBC13 polyUb	Apaf1 inhib	MEKK3 PB1 HTS	MEKK2 mut-MEK5	UCH37 inh	MEKK2wt confirm	MEKK2mut-MEK5	MEKK3-MEK5 inh
O=C(Nc1ccnn1C1CCN(CCCc2ccccc2)CC1)c1cccc(F)c1	–	–	–	–	–	–	·	·	·
O=C(NN=Cc1ccc(Br)cc1)c1ccc(NC(=O)c2ccccc2)cc1	·	·	·	·	·	–	·	·	·
CCCCNC(=O)C1CCCN1C(=O)NC1CCCCC1 (centres undefined)	3.0[inhibitor]	–	–	2.0[inhibitor]	–	–	–	–	–
O=C(COc1ccc2c(c1)CCC2)N1CCN(c2cccc(C(F)(F)F)c2)CC1	–	–	–	–	–	–	·	·	·
N#Cc1nc(COc2ccccc2F)oc1NCCCn1ccnc1	2.0[inhibitor]	–	–	1.0[inhibitor]	–	–	–	–	–
O=C(COC(=O)CSc1nnc(-c2ccc(Cl)cc2)o1)NCc1ccc2c(c1)OCO2	–	–	–	81[inhibitor]	–	–	–	–	–
CCOC(=O)C1CCN(C(=O)Cc2ccc(OC)c(OC)c2)CC1	–	–	–	81[inhibitor]	–	–	–	–	–
Cc1ccccc1C(=O)NC1CCN(CC(=O)Nc2ccc3c(c2)OCCO3)CC1	–	–	–	–	–	–	·	·	·
COc1ccc(OC)c(NC(=O)c2nnn(Cc3ccc(Br)cc3F)c2N)c1	–	–	–	–	–	–	·	·	·
Nc1c2c(nc3sc4c(c13)CCCCC4)CCCCC2	–	–	–	139	–	–	–	–	–
CCN(CC)CCCNC(=S)N1CCN(c2nc(-c3ccccc3)cs2)CC1	143.0	–	–	–	–	–	–	–	–
Cn1nc(-c2ccc(C(=O)Nc3cccc(Cl)c3)cc2)c2ccccc2c1=O	1.0[inhibitor]	–	–	34.0[inhibitor]	–	–	–	–	–
CCc1cc(C(=O)N=Nc2c(O)[nH]c3c(Br)cc(Br)cc23)c2ccccc2n1	–	–	–	139	–	–	–	–	–
Cc1cc(=O)c2cccc(Br)c2[nH]1	–	–	–	–	–	–	·	·	·
CCOC(=O)C1CCN(C(=O)COC(=O)COc2ccc(Cl)cc2)CC1	–	–	–	37[inhibitor]	–	–	–	–	–
Cc1sc2ncnc(SCC#N)c2c1C	–	–	–	–	–	–	·	·	·
CCN(CC)CCCNC(=O)c1cc2c(-c3ccc(Cl)cc3)nn(C)c2s1	218	–	–	122	29	–	–	–	–
COc1cc(OC)c(OC)cc1CCC(C)NCCC(c1ccccc1)c1ccccc1 (centres undefined)	166	–	–	–	–	·	–	–	–
Cc1[nH]c(=O)[nH]c(=O)c1S(=O)(=O)N1CCCC(C(=O)N2CCC(Cc3ccccc3)CC2)C1 (centres undefined)	–	–	–	–	–	–	·	·	·
CC(=O)Nc1ccc(S(=O)(=O)Nc2cccc(NC(=O)c3ccco3)c2)cc1	–	–	–	45[inhibitor]	–	–	–	–	–
NCCCC[C@H]1CN=C(N)N1CCc1cccc2ccccc12	–	–	–	–	–	–	·	·	·
O=C(NCc1ccccc1)C(c1ccc(Cl)cc1)N(C(=O)c1csnn1)C1CC1 (centres undefined)	–	–	–	–	–	·	·	·	·
